Screens (PubChem BioAssay)
UCH37 inh = human UCH37 deubiquitinating enzyme inhibition; purified proteasome/UCH37, Ub-AMC cleavage fluorescence; inhibition, % (no concentration beside the values); 0.33% of 330,000 active; AID 588478;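 active means mean inhibition over replicate wells above about 20%, limit read from the data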
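Material: human UCH37 enzyme supplied as purified proteasome complex / Amount: 0.15 nM proteasome as dispensed / Buffer or medium: pH 7.4 Tris-HCl (50 mM) with ovalbumin, ATP-MgCl2, DTT / Times: preincubation 30 min, reaction 25 min, room temperature / Technique: AMC fluorescence from Ub-AMC cleavage, excitation 355 nm, emission 460 nm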
MEKK3 PB1 HTS = raises or lowers MEK5 binding to the human MEKK3 PB1 domain; Q99759; bead-based flow cytometry, Alexa488-MEK5 binding to MEKK3; actives lie on both sides; 0 = blocked by unlabeled MEK5, 100 = vehicle; binding response (% of control), % at 10 µM; 1.4% of 290,000 active;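 active means binding response more than 3 SD above or below the average of its plate-row segment, actives on both sides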;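 further: Alexa488 bead fluorescence after subtracting the streptavidin-only scavenger bead signal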
MEKK2wt PB1 HTS = raises or lowers MEK5 binding to wildtype human MEKK2 PB1 domain. Q9Y2U5. bead flow cytometry, Alexa488-MEK5 binding to MEKK2 WT; actives lie on both sides. binding response (% of control), % at 10 µM. 1.1% of 290,000 active. AID 1531; in the data active means binding response below about 67% or above about 130%
MEKK2mut PB1 HTS = signal of MEK5 binding to mutant human MEKK2 PB1 domain; bead flow cytometry, Alexa488-MEK5 binding to MEKK2 mutant; percent response, % at 10 µM; 0.35% of 290,000 active; in the data active means percent response above about 24%, passing the limit was not always enough
Rce1 inhib = yeast Ras-converting enzyme inhibition; AID 2563; yeast membranes, quenched prenylated peptide cleavage fluorescence; calls only; 0.27% of 290,000 active; Q03530;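 active means fall in fluorescence gain of 50% or more versus controls, with final raw signal at or below 3038400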
Target sequence (Q03530 whole entry, looked up): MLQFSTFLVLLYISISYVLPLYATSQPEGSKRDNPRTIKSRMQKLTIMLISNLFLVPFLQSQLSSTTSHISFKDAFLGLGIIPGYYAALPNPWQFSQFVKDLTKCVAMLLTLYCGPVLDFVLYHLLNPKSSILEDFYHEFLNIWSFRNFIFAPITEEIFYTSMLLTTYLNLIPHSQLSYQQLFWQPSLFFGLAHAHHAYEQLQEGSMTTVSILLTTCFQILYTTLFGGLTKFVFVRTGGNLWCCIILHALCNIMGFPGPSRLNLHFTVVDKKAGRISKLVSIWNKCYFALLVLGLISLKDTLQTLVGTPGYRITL
T cell HTS = T cell immune modulators affecting CD8 T cell-vesicle binding | 2C CD8+ T cell-vesicle binding, flow cytometry; hits give low values | response (vesicle binding), % at 7 µM | 0.068% of 330,000 active;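 active means response, share of CD8 T cells binding vesicles, and their 90th percentile fluorescence all below set limits, cut at about 80% in these data, passing the limit was not always enough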;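 further: values below 100% mean blocked vesicle binding to the CD8+ T cells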
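System: murine 2C transgenic CD8+ T lymphocytes; also added: QL9-loaded Drosophila micro-vesicles; times: binding 1.5 h at 37 °C; measured by: flow cytometry, PE anti-B7-1 (FL2) versus Alexa647 anti-CD8 (FL8), PFA-fixed; control set: Peptide-free naked vesicles (low) and QL9 vesicles with 0.7% DMSO vehicle (high)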
Numbers stand for hits; n = inactive; x = no result shown; + = active, no number; [ ] = another dose, or the depositor's remark. Shown are actives, neighbours in structure and some others; about 2.5% of the full set was active somewhere.

SMILES	UCH37 inh	MEKK3 PB1 HTS	MEKK2wt PB1 HTS	MEKK2mut PB1 HTS	Rce1 inhib	T cell HTS
CCC1CCCCN1CCCNC(=O)c1ccc2c(c1)N(Cc1ccc(F)cc1)C(=O)c1ccccc1S2=O (stereo not drawn)	n	n	147	n	n	n
O=C1C2=C(c3ccccc31)[N+](=O)[C@@H]1CCCC[C@@H]1N2[O-]	26	n	n	n	x	n
CCOC(=O)/C(N=Nc1ccc(C(=O)O)cc1[N+](=O)[O-])=C(\C)O	23	n	n	n	n	n
CCOc1ccccc1CNC(=O)C1CCCN(c2nc3ccccc3o2)C1 (stereo not drawn)	x	68[inhibitor]	n	n	x	x
O=C(c1cn(-c2ccccc2)nc1-c1cccs1)N1CCN(c2ccccc2)CC1	n	n	n	n	+	n
CCOC(=O)NN=C(C)c1ccc(N2C(=O)C3CCCCC3C2=O)cc1 (stereo not drawn)	n	x	x	x	x	x
O=C(Cn1nc(Cc2ccncc2)c2ccccc2c1=O)N1CCc2ccccc2C1	20.1	x	x	x	x	n
COc1cc([N+](=O)[O-])cc(C=NNC(=O)c2cncc(Br)c2)c1O	n	x	x	x	x	x
O=C1C2=C(c3ccccc31)[N+](=O)C1CCCCC1N2[O-] (stereo not drawn)	27	n	n	n	n	n
CC(=NNC(=O)C(O)(c1ccccc1)c1ccccc1)c1ccc(NC(=O)CCCC(=O)O)cc1	n	x	x	x	x	x
CCOc1ccc(C(Nc2ccc(C)cc2)P2(=O)OCCC(C)O2)cc1 (stereo not drawn)	30	n	n	n	n	n
Cc1ccc(-c2cc(C(=O)NCCCN3CCCC3)c3ccccc3n2)cc1C	x	n	141	n	n	n
CC(CCC1CC(C)OC1=O)=NNc1nc(-c2ccccc2)cs1 (stereo not drawn)	n	x	x	x	x	x
COc1ccc(N2CCN(C(=O)c3cc(-c4cccs4)nc4ccccc34)CC2)cc1	x	n	n	n	+	n
COc1cc(C=NNc2ccc(S(=O)(=O)Nc3ccccc3C(=O)O)cc2[N+](=O)[O-])ccc1O	22.2	x	x	x	x	n
Cc1csc(N)n1	21	n	n	n	n	n
Clc1ccc(C=NNc2nnc(-c3ncc[nH]3)c3ccccc23)cc1	n	x	x	x	x	x
O=C(/C=C/c1c(Cl)cccc1Cl)Nc1ccncc1	n	n	n	n	n	0.0
COC(=O)c1ccc(CSc2nnc(Nc3cccc(OC)c3)s2)o1	n	n	n	n	n	n
CC(C)NC(=S)NN=Cc1cccnc1	n	x	x	x	x	x
O=C(CC(=O)NN=Cc1cccc(Cl)c1Cl)NCc1ccccc1	n	x	x	x	x	x
CCn1c(-c2cccs2)nc2ccccc21	n	n	n	n	+	n
Cc1ccc(-c2ccc(C=Nc3ncn[nH]3)o2)cc1Cl	n	x	x	x	x	x
CC(C)OC(=O)c1c(NC(=O)Cn2cnc([N+](=O)[O-])n2)sc2c1CCCC2	n	n	n	n	n	n
O=C(CS(=O)(=O)c1ccccc1)Nc1ccc(Cl)cn1	n	n	n	n	n	n
SMILES	UCH37 inh	MEKK3 PB1 HTS	MEKK2wt PB1 HTS	MEKK2mut PB1 HTS	Rce1 inhib	T cell HTS
CCN(CC)Cc1c(O)ccc2c(=O)c(-c3ccccc3OC)coc12	n	n	n	n	+	n
Cc1ccc(C=NNc2ncnc3nc[nH]c23)cc1	n	x	x	x	x	x
Cc1[nH]c2ccc(C(=O)NCCN3CCCCCC3)cc2c1C	n	n	135	n	n	n
O=C(NN=Cc1ccoc1)c1ccc(Cl)cc1Cl	n	x	x	x	x	x
O=C(NN=Cc1ccccn1)c1cc(-c2ccncc2)nc2ccccc12	n	x	x	x	x	x
O=C(CC1C(=O)NCCN1CCCc1ccccc1)NCCc1ccccc1F (stereo not drawn)	n	n	134	28	n	n
O=C(CC(c1ccccc1)c1ccccc1)Nc1ccc(Cl)cn1	34	n	n	n	n	n
COc1ccc(OC)c(/C=N/NC(=O)CCc2c(C)n[nH]c2C)c1	x	n	n	n	n	n
